Measurements published in ChEMBL document CHEMBL1124366, “Synthesis and biological properties of N63-carboxamides of teicoplanin antibiotics. Structure-activity relationships” (J Med Chem, 1989).
≈ marks a conversion by molar mass, not a printed value.

Columns and labels:
Format in all cases: functional
Escherichia coli = experiment: In vitro minimum inhibitory concentration against Escherichia coli SKF 12140
Streptococcus pyogenes [1] = experiment: Subcutaneously administration into mice infected with Streptococcus pyogenes C 203; details: sc
Procedure, shortened: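 Mice (five per treatment group, five groups) infected intraperitoneally with about 10⁵ cells of Strep. pyogenes C 203, about 100× the LD50. ED50 (mg/kg) was calculated from the percentage of mice surviving at each dose on day 7.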

Pseudomonas aeruginosa = experiment: In vitro minimum inhibitory concentration against Pseudomonas aeruginosa ATCC 10145
[2] = test system: Staphylococcus epidermidis; experiment: In vitro minimum inhibitory concentration against Staphylococcus epidermis ATCC 12228
[3] = test system: Staphylococcus haemolyticus; experiment: In vitro minimum inhibitory concentration against Staphylococcus hemolyticus 602 cell line; details: strain 602
Staphylococcus aureus = experiment: In vitro minimum inhibitory concentration against Staphylococcus aureus Tour
Streptococcus pneumoniae = experiment: In vitro minimum inhibitory concentration against Streptococcus pneumoniae UC41
Streptococcus pyogenes [4] = experiment: In vitro minimum inhibitory concentration against Streptococcus pyogenes C 203
Enterococcus faecalis = experiment: In vitro minimum inhibitory concentration against Streptococcus faecalis ATCC 7080
Proteus vulgaris = experiment: In vitro minimum inhibitory concentration against Proteus vulgaris X 19 ATCC 881

MIC (Escherichia coli)	MIC (Pseudomonas aeruginosa)	MIC [2]	MIC (Staphylococcus aureus)	MIC (Streptococcus pneumoniae)	MIC (Streptococcus pyogenes [4])	MIC (Enterococcus faecalis)	MIC (Proteus vulgaris)	SMILES	ED50 (Streptococcus pyogenes [1])	MIC [3]
8 µg/mL (≈ 6.17 µM)	32 µg/mL (≈ 24.7 µM)	0.06 µg/mL (≈ 0.0463 µM)	0.06 µg/mL (≈ 0.0463 µM)	0.12 µg/mL (≈ 0.0925 µM)	0.06 µg/mL (≈ 0.0463 µM)	0.12 µg/mL (≈ 0.0925 µM)	32 µg/mL (≈ 24.7 µM)	CN(C)CCCCNC(=O)[C@H]1NC(=O)[C@H]2NC(=O)[C@H](NC(=O)[C@@H]3NC(=O)[C@H]4NC(=O)[C@@H](Cc5ccc(c(Cl)c5)Oc5cc3cc(c5O)Oc3ccc(cc3Cl)[C@H]2O)NC(=O)[C@H](N)c2ccc(O)c(c2)Oc2cc(O)cc4c2)c2ccc(O)c(c2)-c2c(O)cc(O)cc21	0.54 mg/kg	0.12 µg/mL (≈ 0.0925 µM)
4 µg/mL (≈ 3.08 µM)	64 µg/mL (≈ 49.3 µM)	0.06 µg/mL (≈ 0.0463 µM)	0.06 µg/mL (≈ 0.0463 µM)	0.06 µg/mL (≈ 0.0463 µM)	0.06 µg/mL (≈ 0.0463 µM)	0.12 µg/mL (≈ 0.0925 µM)	64 µg/mL (≈ 49.3 µM)	NCCCCCCNC(=O)[C@H]1NC(=O)[C@H]2NC(=O)[C@H](NC(=O)[C@@H]3NC(=O)[C@H]4NC(=O)[C@@H](Cc5ccc(c(Cl)c5)Oc5cc3cc(c5O)Oc3ccc(cc3Cl)[C@H]2O)NC(=O)[C@H](N)c2ccc(O)c(c2)Oc2cc(O)cc4c2)c2ccc(O)c(c2)-c2c(O)cc(O)cc21	0.54 mg/kg	0.12 µg/mL (≈ 0.0925 µM)
8 µg/mL (≈ 6.04 µM)	32 µg/mL (≈ 24.1 µM)	0.06 µg/mL (≈ 0.0453 µM)	0.06 µg/mL (≈ 0.0453 µM)	0.12 µg/mL (≈ 0.0906 µM)	0.06 µg/mL (≈ 0.0453 µM)	0.12 µg/mL (≈ 0.0906 µM)	64 µg/mL (≈ 48.3 µM)	N[C@H]1C(=O)N[C@@H]2Cc3ccc(c(Cl)c3)Oc3cc4cc(c3O)Oc3ccc(cc3Cl)[C@@H](O)[C@@H]3NC(=O)[C@H](NC(=O)[C@@H]4NC(=O)[C@@H](NC2=O)c2cc(O)cc(c2)Oc2cc1ccc2O)c1ccc(O)c(c1)-c1c(O)cc(O)cc1[C@@H](C(=O)NCCCN1CCOCC1)NC3=O	1.4 mg/kg	0.12 µg/mL (≈ 0.0906 µM)
4 µg/mL (≈ 3.15 µM)	16 µg/mL (≈ 12.6 µM)	0.06 µg/mL (≈ 0.0473 µM)	0.06 µg/mL (≈ 0.0473 µM)	0.12 µg/mL (≈ 0.0946 µM)	0.06 µg/mL (≈ 0.0473 µM)	0.12 µg/mL (≈ 0.0946 µM)	32 µg/mL (≈ 25.2 µM)	CN(C)CCNC(=O)[C@H]1NC(=O)[C@H]2NC(=O)[C@H](NC(=O)[C@@H]3NC(=O)[C@H]4NC(=O)[C@@H](Cc5ccc(c(Cl)c5)Oc5cc3cc(c5O)Oc3ccc(cc3Cl)[C@H]2O)NC(=O)[C@H](N)c2ccc(O)c(c2)Oc2cc(O)cc4c2)c2ccc(O)c(c2)-c2c(O)cc(O)cc21	1.25 mg/kg	0.06 µg/mL (≈ 0.0473 µM)
8 µg/mL (≈ 6.3 µM)	32 µg/mL (≈ 25.2 µM)	0.06 µg/mL (≈ 0.0473 µM)	0.06 µg/mL (≈ 0.0473 µM)	0.12 µg/mL (≈ 0.0946 µM)	0.06 µg/mL (≈ 0.0473 µM)	0.12 µg/mL (≈ 0.0946 µM)	32 µg/mL (≈ 25.2 µM)	NCCCCNC(=O)[C@H]1NC(=O)[C@H]2NC(=O)[C@H](NC(=O)[C@@H]3NC(=O)[C@H]4NC(=O)[C@@H](Cc5ccc(c(Cl)c5)Oc5cc3cc(c5O)Oc3ccc(cc3Cl)[C@H]2O)NC(=O)[C@H](N)c2ccc(O)c(c2)Oc2cc(O)cc4c2)c2ccc(O)c(c2)-c2c(O)cc(O)cc21	0.54 mg/kg	0.12 µg/mL (≈ 0.0946 µM)
2 µg/mL (≈ 1.56 µM)	16 µg/mL (≈ 12.5 µM)	0.06 µg/mL (≈ 0.0468 µM)	0.06 µg/mL (≈ 0.0468 µM)	0.12 µg/mL (≈ 0.0935 µM)	0.06 µg/mL (≈ 0.0468 µM)	0.12 µg/mL (≈ 0.0935 µM)	32 µg/mL (≈ 24.9 µM)	CNCCCN(C)C(=O)[C@H]1NC(=O)[C@H]2NC(=O)[C@H](NC(=O)[C@@H]3NC(=O)[C@H]4NC(=O)[C@@H](Cc5ccc(c(Cl)c5)Oc5cc3cc(c5O)Oc3ccc(cc3Cl)[C@H]2O)NC(=O)[C@H](N)c2ccc(O)c(c2)Oc2cc(O)cc4c2)c2ccc(O)c(c2)-c2c(O)cc(O)cc21	0.95 mg/kg	0.06 µg/mL (≈ 0.0468 µM)
4 µg/mL (≈ 3.15 µM)	16 µg/mL (≈ 12.6 µM)	0.06 µg/mL (≈ 0.0473 µM)	0.06 µg/mL (≈ 0.0473 µM)	0.12 µg/mL (≈ 0.0946 µM)	0.06 µg/mL (≈ 0.0473 µM)	0.12 µg/mL (≈ 0.0946 µM)	16 µg/mL (≈ 12.6 µM)	CNCCCNC(=O)[C@H]1NC(=O)[C@H]2NC(=O)[C@H](NC(=O)[C@@H]3NC(=O)[C@H]4NC(=O)[C@@H](Cc5ccc(c(Cl)c5)Oc5cc3cc(c5O)Oc3ccc(cc3Cl)[C@H]2O)NC(=O)[C@H](N)c2ccc(O)c(c2)Oc2cc(O)cc4c2)c2ccc(O)c(c2)-c2c(O)cc(O)cc21	0.95 mg/kg	0.25 µg/mL (≈ 0.197 µM)
4 µg/mL (≈ 3.22 µM)	16 µg/mL (≈ 12.9 µM)	0.03 µg/mL (≈ 0.0242 µM)	0.06 µg/mL (≈ 0.0483 µM)	0.12 µg/mL (≈ 0.0967 µM)	0.06 µg/mL (≈ 0.0483 µM)	0.12 µg/mL (≈ 0.0967 µM)	16 µg/mL (≈ 12.9 µM)	NCCNC(=O)[C@H]1NC(=O)[C@H]2NC(=O)[C@H](NC(=O)[C@@H]3NC(=O)[C@H]4NC(=O)[C@@H](Cc5ccc(c(Cl)c5)Oc5cc3cc(c5O)Oc3ccc(cc3Cl)[C@H]2O)NC(=O)[C@H](N)c2ccc(O)c(c2)Oc2cc(O)cc4c2)c2ccc(O)c(c2)-c2c(O)cc(O)cc21	1.25 mg/kg	0.12 µg/mL (≈ 0.0967 µM)
4 µg/mL (≈ 3.06 µM)	64 µg/mL (≈ 48.9 µM)	0.06 µg/mL (≈ 0.0458 µM)	0.06 µg/mL (≈ 0.0458 µM)	0.06 µg/mL (≈ 0.0458 µM)	0.06 µg/mL (≈ 0.0458 µM)	0.12 µg/mL (≈ 0.0917 µM)	32 µg/mL (≈ 24.4 µM)	CCN1CCCC1CNC(=O)[C@H]1NC(=O)[C@H]2NC(=O)[C@H](NC(=O)[C@@H]3NC(=O)[C@H]4NC(=O)[C@@H](Cc5ccc(c(Cl)c5)Oc5cc3cc(c5O)Oc3ccc(cc3Cl)[C@H]2O)NC(=O)[C@H](N)c2ccc(O)c(c2)Oc2cc(O)cc4c2)c2ccc(O)c(c2)-c2c(O)cc(O)cc21 (some centres undefined)	1.25 mg/kg	0.12 µg/mL (≈ 0.0917 µM)
8 µg/mL (≈ 6.3 µM)	32 µg/mL (≈ 25.2 µM)	0.06 µg/mL (≈ 0.0473 µM)	0.06 µg/mL (≈ 0.0473 µM)	0.12 µg/mL (≈ 0.0946 µM)	0.06 µg/mL (≈ 0.0473 µM)	0.12 µg/mL (≈ 0.0946 µM)	64 µg/mL (≈ 50.4 µM)	CCNCCNC(=O)[C@H]1NC(=O)[C@H]2NC(=O)[C@H](NC(=O)[C@@H]3NC(=O)[C@H]4NC(=O)[C@@H](Cc5ccc(c(Cl)c5)Oc5cc3cc(c5O)Oc3ccc(cc3Cl)[C@H]2O)NC(=O)[C@H](N)c2ccc(O)c(c2)Oc2cc(O)cc4c2)c2ccc(O)c(c2)-c2c(O)cc(O)cc21	1.25 mg/kg	0.12 µg/mL (≈ 0.0946 µM)
8 µg/mL (≈ 6.1 µM)	64 µg/mL (≈ 48.8 µM)	0.06 µg/mL (≈ 0.0458 µM)	0.06 µg/mL (≈ 0.0458 µM)	0.12 µg/mL (≈ 0.0915 µM)	0.06 µg/mL (≈ 0.0458 µM)	0.12 µg/mL (≈ 0.0915 µM)	128 µg/mL (≈ 97.6 µM)	CN(C)CCCCCNC(=O)[C@H]1NC(=O)[C@H]2NC(=O)[C@H](NC(=O)[C@@H]3NC(=O)[C@H]4NC(=O)[C@@H](Cc5ccc(c(Cl)c5)Oc5cc3cc(c5O)Oc3ccc(cc3Cl)[C@H]2O)NC(=O)[C@H](N)c2ccc(O)c(c2)Oc2cc(O)cc4c2)c2ccc(O)c(c2)-c2c(O)cc(O)cc21	0.72 mg/kg	0.12 µg/mL (≈ 0.0915 µM)
16 µg/mL (≈ 12.2 µM)	64 µg/mL (≈ 48.8 µM)	0.016 µg/mL (≈ 0.0122 µM)	0.06 µg/mL (≈ 0.0458 µM)	0.12 µg/mL (≈ 0.0915 µM)	0.12 µg/mL (≈ 0.0915 µM)	0.12 µg/mL (≈ 0.0915 µM)	128 µg/mL (≈ 97.6 µM)	N[C@H]1C(=O)N[C@@H]2Cc3ccc(c(Cl)c3)Oc3cc4cc(c3O)Oc3ccc(cc3Cl)[C@@H](O)[C@@H]3NC(=O)[C@H](NC(=O)[C@@H]4NC(=O)[C@@H](NC2=O)c2cc(O)cc(c2)Oc2cc1ccc2O)c1ccc(O)c(c1)-c1c(O)cc(O)cc1[C@@H](C(=O)NCCN1CCOCC1)NC3=O	2.2 mg/kg	
